Test results: ChEMBL document CHEMBL1147898, “Synthesis and preliminary pharmacological evaluation of the four stereoisomers of (2S)-2-(2'-phosphono-3'-phenylcyclopropyl)glycine, the first class of 3'-substituted trans C1'-2'-2-(2'-phosphonocyclopropyl)glycines” (Bioorg Med Chem, 2007)

Assays:
[1] = biological target: T1, Metabotropic glutamate receptor 4 (Rattus norvegicus, UniProt P31423); assay: Agonist activity at rat recombinant mGluR4 expressed in BHK cells; format: functional, cell-based
T1 sequence (P31423 whole entry): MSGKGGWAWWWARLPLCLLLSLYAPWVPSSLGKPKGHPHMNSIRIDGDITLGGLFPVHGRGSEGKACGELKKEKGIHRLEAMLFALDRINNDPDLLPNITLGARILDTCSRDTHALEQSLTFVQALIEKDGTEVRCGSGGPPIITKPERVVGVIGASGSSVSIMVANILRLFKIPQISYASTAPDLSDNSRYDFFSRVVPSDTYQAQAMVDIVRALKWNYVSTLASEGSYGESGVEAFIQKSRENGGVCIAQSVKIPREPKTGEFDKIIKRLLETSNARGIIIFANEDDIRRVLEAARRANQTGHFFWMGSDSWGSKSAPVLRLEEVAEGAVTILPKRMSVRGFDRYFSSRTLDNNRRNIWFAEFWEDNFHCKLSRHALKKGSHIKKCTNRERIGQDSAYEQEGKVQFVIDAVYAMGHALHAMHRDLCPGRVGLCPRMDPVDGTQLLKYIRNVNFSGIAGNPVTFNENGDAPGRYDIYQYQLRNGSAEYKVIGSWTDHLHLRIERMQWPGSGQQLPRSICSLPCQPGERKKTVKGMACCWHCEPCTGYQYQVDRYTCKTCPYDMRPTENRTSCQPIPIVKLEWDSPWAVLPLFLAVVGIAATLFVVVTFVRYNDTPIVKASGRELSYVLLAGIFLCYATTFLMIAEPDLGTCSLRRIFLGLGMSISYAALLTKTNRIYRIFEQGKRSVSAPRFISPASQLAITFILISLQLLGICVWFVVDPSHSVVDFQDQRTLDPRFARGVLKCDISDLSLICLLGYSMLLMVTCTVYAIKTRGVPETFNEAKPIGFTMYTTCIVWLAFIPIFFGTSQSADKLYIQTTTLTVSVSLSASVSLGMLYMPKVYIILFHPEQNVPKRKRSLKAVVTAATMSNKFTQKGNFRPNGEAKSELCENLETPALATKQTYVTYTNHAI
In short: (§1)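 Group III functional read-out: cAMP formation measured in BHK cells expressing hmGluR7 or rmGluR4. EC50 reported in µM as means ± SEM of at least three independent experiments, each performed in triplicate.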

[2] = biological target: Metabotropic glutamate receptor 1 (Rattus norvegicus, UniProt P23385); assay: Activity at rat recombinant mGluR1 expressed in CHO cells assessed as intracellular calcium concentration; format: functional, cell-based
[3] = biological target: T1, Metabotropic glutamate receptor 4; assay: Displacement of [3H]L-AP4 from rat recombinant mGluR4 expressed in BHK cells by SPA assay; format: cell-based
In short: (§2)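 Scintillation proximity binding assay on membranes of BHK cells expressing rmGluR4 or rmGluR8. Radioligand was [3H]-L-AP4 for rmGluR4 and [3H]-LY341495 for rmGluR8. Values are means ± SEM of at least three independent experiments performed in triplicate.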

[4] = biological target: Metabotropic glutamate receptor 5 (Rattus norvegicus, UniProt P31424); assay: Activity at rat recombinant mGluR5 expressed in CHO cells assessed as intracellular calcium concentration; format: functional, cell-based
Metabotropic glutamate receptor 5, sequence (P31424 whole entry): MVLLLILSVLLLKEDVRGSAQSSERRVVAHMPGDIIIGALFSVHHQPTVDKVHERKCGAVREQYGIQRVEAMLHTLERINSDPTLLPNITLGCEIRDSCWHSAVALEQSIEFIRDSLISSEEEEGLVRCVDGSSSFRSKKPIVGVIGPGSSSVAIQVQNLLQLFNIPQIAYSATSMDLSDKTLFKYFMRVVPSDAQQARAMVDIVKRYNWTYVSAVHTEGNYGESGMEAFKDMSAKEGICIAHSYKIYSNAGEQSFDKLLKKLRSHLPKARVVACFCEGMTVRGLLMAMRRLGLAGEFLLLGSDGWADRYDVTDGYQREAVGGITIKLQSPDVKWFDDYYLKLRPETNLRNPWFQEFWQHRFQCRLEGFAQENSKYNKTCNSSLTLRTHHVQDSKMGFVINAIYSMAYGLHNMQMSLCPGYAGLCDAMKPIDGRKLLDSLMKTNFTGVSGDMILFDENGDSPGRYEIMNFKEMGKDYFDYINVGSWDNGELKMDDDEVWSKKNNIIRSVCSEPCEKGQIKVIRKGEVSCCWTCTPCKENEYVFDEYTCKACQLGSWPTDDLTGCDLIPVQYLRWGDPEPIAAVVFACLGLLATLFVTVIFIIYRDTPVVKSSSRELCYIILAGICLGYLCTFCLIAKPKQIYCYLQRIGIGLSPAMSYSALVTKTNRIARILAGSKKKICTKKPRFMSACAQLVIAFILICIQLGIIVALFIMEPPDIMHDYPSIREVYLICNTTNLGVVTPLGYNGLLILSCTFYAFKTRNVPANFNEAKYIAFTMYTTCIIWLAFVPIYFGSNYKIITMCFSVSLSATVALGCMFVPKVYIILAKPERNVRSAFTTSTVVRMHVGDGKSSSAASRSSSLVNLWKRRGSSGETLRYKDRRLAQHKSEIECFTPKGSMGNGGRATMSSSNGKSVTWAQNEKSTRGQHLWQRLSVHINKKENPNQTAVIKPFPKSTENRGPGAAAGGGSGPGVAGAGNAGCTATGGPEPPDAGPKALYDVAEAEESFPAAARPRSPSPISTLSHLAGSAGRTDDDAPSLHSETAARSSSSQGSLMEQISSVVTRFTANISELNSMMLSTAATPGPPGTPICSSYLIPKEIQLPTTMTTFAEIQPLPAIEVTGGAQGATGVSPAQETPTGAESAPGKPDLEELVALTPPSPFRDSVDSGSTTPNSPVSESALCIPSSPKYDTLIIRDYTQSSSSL

[5] = biological target: Metabotropic glutamate receptor 2 (Homo sapiens, UniProt Q14416); assay: Activity at human recombinant mGluR2 expressed in BHK cells assessed as stimulation of [35S]GTP-gamma-S binding; format: functional, cell-based
[6] = biological target: Metabotropic glutamate receptor 6 (Rattus norvegicus, UniProt P35349); assay: Activity at rat recombinant mGluR6 expressed in CHO cells assessed as cAMP production; format: functional, cell-based
Metabotropic glutamate receptor 6, sequence (P35349 whole entry): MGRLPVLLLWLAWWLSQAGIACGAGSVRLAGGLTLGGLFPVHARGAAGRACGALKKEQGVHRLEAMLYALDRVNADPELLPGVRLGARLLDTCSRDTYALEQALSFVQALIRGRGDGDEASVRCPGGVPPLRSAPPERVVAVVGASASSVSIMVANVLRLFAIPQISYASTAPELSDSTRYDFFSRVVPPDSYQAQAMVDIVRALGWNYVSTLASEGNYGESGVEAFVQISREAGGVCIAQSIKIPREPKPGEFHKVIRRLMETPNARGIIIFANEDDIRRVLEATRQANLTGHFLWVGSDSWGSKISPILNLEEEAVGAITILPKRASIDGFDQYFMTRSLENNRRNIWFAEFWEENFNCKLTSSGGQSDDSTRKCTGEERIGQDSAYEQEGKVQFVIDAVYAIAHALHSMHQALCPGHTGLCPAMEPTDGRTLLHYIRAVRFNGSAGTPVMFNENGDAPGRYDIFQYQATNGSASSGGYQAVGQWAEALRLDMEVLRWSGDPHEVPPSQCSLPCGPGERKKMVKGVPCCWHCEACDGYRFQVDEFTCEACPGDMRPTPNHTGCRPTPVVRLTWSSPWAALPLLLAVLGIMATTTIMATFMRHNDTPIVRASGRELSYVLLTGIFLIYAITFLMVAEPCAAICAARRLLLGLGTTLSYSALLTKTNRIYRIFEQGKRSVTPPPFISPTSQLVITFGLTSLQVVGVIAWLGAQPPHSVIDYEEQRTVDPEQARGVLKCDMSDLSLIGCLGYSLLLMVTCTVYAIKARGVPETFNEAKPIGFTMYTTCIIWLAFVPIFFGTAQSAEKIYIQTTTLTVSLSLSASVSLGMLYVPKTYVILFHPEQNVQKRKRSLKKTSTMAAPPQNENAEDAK
In short: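 rmGluR6 expressed in CHO cells. Potency was measured from cAMP formation, reported as EC50. Means ± SEM of at least three independent experiments, each in triplicate.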

[7] = biological target: Metabotropic glutamate receptor 7 (Homo sapiens, UniProt Q14831); assay: Activity at human recombinant mGluR7 expressed in BHK cells assessed as cAMP production; format: functional, cell-based; in short: as §1
Metabotropic glutamate receptor 7, sequence (Q14831 whole entry): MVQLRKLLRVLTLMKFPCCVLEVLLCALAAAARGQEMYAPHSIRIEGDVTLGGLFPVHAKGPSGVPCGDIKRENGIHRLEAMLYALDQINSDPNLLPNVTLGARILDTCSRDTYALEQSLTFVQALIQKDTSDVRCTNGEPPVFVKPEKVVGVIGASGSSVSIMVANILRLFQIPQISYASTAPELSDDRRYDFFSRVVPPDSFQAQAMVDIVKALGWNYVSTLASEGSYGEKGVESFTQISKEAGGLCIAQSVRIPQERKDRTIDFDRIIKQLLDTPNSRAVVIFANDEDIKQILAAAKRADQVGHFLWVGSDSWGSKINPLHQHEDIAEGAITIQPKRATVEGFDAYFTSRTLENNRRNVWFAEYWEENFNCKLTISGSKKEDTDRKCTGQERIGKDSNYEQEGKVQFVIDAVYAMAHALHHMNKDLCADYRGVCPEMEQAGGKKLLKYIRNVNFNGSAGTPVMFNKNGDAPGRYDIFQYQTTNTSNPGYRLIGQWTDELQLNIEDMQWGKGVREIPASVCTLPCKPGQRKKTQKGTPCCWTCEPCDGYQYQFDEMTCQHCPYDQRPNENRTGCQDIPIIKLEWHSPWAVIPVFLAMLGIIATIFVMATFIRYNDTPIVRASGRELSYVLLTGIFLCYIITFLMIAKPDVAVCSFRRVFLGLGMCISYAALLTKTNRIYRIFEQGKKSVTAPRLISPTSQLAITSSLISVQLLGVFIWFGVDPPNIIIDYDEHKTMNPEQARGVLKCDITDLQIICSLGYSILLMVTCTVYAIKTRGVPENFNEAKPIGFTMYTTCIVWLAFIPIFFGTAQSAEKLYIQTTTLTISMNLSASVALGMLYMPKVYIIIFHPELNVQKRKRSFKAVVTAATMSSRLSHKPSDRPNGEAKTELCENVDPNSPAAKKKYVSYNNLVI

[8] = biological target: Metabotropic glutamate receptor 8 (Rattus norvegicus, UniProt P70579); assay: Displacement of [3H]LY341495 from rat recombinant mGluR8 expressed in BHK cells by SPA assay; format: cell-based; in short: as §2
Metabotropic glutamate receptor 8, sequence (P70579 whole entry): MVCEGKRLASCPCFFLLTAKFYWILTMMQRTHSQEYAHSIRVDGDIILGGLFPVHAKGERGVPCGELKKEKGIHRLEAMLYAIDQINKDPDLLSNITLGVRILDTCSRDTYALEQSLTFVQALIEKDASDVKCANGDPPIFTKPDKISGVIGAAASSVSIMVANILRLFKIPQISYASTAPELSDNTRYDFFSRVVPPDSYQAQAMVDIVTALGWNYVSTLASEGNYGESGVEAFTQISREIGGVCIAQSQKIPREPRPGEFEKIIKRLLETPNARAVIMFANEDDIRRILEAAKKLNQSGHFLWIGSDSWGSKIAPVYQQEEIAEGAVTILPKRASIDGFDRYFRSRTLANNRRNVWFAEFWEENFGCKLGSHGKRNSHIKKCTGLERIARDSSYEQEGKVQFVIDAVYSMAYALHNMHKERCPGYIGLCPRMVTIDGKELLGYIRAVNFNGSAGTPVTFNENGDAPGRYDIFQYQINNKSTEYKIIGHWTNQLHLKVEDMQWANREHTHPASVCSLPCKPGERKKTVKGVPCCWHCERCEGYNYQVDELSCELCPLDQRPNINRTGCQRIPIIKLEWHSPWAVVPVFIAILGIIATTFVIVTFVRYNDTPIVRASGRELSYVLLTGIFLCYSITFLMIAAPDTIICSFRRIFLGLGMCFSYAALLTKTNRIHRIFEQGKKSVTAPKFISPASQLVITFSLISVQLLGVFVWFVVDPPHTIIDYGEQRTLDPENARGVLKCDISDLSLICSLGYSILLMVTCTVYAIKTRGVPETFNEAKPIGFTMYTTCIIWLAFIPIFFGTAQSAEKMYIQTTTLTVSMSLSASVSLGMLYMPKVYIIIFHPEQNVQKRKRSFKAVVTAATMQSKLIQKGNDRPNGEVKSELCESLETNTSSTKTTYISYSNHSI

Structure (SMILES) | EC50 [1] [µM] | EC50 [2] [µM] | Ki [3] [µM] | EC50 [4] [µM] | EC50 [5] [µM] | EC50 [6] [µM] | EC50 [7] [µM] | Ki [8] [µM]
NC(C(=O)O)[C@@H]1[C@H](c2ccccc2)[C@H]1P(=O)(O)O (some centres not stated) | > 1000 | > 1000 | > 1000 | > 1000 | > 1000 | – | – | –
NC(C(=O)O)[C@@H]1[C@@H](c2ccccc2)[C@H]1P(=O)(O)O (some centres not stated) | – | > 1000 | > 1000 | > 1000 | > 1000 | > 1000 | > 1000 | –
NC(C(=O)O)[C@H]1[C@@H](c2ccccc2)[C@@H]1P(=O)(O)O (some centres not stated) | – | > 1000 | 630 | > 1000 | 320 | – | – | 190
NC(C(=O)O)[C@H]1[C@H](c2ccccc2)[C@@H]1P(=O)(O)O (some centres not stated) | 59 | > 1000 | 24 | > 1000 | > 1000 | 51 | > 1000 | 130
NC(C(=O)O)[C@H]1C[C@@H]1P(=O)(O)O (some centres not stated) | 9.4 | > 1000 | 7.4 | > 1000 | > 1000 | 13 | 700 | 63
